Experimental data taken from ChEMBL document CHEMBL1821673, “Development of β-amino alcohol derivatives that inhibit Toll-like receptor 4 mediated inflammatory response as potential antiseptics” (J Med Chem, 2011).
Active and inactive are the calls of the source. The rule behind the calls is not given here.

What was measured:
Liver [1] = test: Intrinsic clearance in human liver S9 fractions at 1 uM after 60 mins by LC-MS/MS analysis; format: ADME, subcellular, S9 fraction; conditions: s9, 1 h
In short: (§1)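 1 µM in <0.25% DMSO, 37 °C, pooled rat or human S9 at 1 mg/mL, with 1 mM each of NADPH, UDPGA, PAPS and GSH. Sampled at 0, 10, 20, 30 and 60 min; peak-area ratio to internal standard by LC-MS/MS without a standard curve. CLint = k/P.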

Toll-like receptor 4 [2] = molecular target: T1, Toll-like receptor 4 (Homo sapiens, UniProt O00206); test: Inhibition of LPS-induced TLR4 activation in human whole blood assessed as inhibition of TNFalpha release at 500 uM preincubated for 5 to 10 mins
T1 sequence (O00206 whole entry): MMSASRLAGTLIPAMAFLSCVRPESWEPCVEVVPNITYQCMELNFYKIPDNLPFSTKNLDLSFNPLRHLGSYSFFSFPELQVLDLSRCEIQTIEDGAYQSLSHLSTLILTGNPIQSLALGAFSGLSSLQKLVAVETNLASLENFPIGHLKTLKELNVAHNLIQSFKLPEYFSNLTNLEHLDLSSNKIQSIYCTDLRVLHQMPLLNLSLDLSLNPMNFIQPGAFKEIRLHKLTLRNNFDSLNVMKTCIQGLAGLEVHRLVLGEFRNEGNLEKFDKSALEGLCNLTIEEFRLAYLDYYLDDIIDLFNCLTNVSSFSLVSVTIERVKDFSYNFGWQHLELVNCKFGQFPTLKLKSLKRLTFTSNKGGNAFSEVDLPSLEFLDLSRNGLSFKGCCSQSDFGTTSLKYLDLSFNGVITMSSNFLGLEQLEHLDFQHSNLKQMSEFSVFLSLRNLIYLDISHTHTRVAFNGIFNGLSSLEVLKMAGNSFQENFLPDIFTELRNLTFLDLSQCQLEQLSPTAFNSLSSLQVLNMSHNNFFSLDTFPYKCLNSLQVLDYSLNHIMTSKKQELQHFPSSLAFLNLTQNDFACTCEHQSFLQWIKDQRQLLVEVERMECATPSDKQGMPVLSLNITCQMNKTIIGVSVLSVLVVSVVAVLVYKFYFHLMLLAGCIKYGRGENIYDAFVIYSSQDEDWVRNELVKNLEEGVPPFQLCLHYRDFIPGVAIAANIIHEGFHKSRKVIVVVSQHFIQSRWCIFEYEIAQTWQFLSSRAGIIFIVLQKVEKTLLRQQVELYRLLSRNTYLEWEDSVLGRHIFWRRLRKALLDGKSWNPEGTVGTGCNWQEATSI
In short: (§2)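 Fresh human blood anticoagulated with lepirudin, preincubated with compound 5–10 min at 37 °C, then stimulated with 100 ng/mL ultrapure E. coli 0111:B4 LPS, rotating 2 h at 37 °C. Stopped with EDTA 10 mM final; plasma TNF-α, IL-8 and IL-6 measured by singleplex Bio-plex, expressed as % of LPS without inhibitor. n = 3 or 9, paired two-sided t-test.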

[3] = molecular target: Proto-oncogene tyrosine-protein kinase Src (Homo sapiens) (UniProt P12931); test: Inhibition of SRC at 28 uM by luciferase fragment complementation assay
Toll-like receptor 4 [4] = molecular target: T2, Toll-like receptor 4 (Mus musculus, UniProt Q9QUK6); test: Inhibition of LPS-induced TLR4 activation in mouse RAW264.7 cells assessed as reduction in NO production after 18 to 24 hrs; format: cell-based
T2 sequence (Q9QUK6 whole entry): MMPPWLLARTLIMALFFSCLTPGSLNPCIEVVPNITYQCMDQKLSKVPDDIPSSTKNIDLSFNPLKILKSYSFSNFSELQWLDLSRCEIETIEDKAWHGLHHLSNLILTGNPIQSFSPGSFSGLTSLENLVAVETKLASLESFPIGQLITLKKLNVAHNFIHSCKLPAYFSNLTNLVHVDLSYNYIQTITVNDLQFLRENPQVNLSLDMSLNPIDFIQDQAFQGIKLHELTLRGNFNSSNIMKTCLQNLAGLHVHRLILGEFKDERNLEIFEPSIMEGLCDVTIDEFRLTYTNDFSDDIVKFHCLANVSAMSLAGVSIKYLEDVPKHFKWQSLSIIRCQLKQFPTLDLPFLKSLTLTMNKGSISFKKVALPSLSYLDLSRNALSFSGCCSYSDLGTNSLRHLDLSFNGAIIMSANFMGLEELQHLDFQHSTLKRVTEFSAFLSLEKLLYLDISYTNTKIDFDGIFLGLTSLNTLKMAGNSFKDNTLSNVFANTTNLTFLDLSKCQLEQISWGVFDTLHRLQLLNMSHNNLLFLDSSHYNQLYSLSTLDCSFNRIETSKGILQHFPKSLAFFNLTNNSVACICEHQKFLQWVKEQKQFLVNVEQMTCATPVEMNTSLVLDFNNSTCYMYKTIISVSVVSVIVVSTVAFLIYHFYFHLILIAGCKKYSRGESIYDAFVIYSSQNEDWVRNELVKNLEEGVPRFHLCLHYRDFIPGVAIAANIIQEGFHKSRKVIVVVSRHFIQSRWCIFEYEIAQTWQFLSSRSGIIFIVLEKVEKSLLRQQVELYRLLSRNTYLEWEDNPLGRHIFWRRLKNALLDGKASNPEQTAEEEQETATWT
In short: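 RAW264.7 cells, 100,000 per well, grown 24 h in RPMI with 10% FBS, then switched to unsupplemented RPMI. LPS and compound added together, 18–24 h at 37 °C. Medium nitrite measured with 2,3-diaminonaphthalene (ex 365/em 450 nm) against a nitrite standard curve. Quadruplicate; IC50 by a modified Kou-type method.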

Toll-like receptor 4 [5] = molecular target: T1, Toll-like receptor 4; test: Inhibition of LPS-induced TLR4 activation in human whole blood assessed as inhibition of TNFalpha release at 250 uM preincubated for 5 to 10 mins; in short: as §2
[6] = molecular target: Calcium/calmodulin-dependent protein kinase type 1 (Homo sapiens) (UniProt Q14012); test: Inhibition of CAMK1 at 28 uM by luciferase fragment complementation assay
Chain of Calcium/calmodulin-dependent protein kinase type 1 (Homo sapiens) (Q14012 whole entry, looked up, the tested form may be a part): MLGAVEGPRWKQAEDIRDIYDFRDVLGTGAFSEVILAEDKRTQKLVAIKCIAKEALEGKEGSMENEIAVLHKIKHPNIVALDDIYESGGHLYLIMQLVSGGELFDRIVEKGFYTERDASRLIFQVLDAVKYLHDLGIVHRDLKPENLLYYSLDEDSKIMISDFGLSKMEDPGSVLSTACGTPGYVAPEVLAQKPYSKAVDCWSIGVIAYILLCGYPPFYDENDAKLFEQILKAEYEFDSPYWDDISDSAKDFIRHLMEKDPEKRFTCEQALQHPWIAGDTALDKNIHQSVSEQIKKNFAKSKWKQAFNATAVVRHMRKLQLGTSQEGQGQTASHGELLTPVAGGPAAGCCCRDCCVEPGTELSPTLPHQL

Toll-like receptor 4 [7] = molecular target: T1, Toll-like receptor 4; test: Inhibition of LPS-induced TLR4 activation in human whole blood assessed as inhibition of IL-6 release at 250 uM preincubated for 5 to 10 mins; in short: as §2
Toll-like receptor 4 [8] = molecular target: T1, Toll-like receptor 4; test: Inhibition of LPS-induced TLR4 activation in human whole blood assessed as reduction in plasma IL-8 level at 250 uM preincubated for 5 to 10 mins; in short: as §2
Toll-like receptor 4 [9] = molecular target: T1, Toll-like receptor 4; test: Inhibition of LPS-induced TLR4 activation in human whole blood assessed as inhibition of IL-8 release preincubated for 5 to 10 mins; in short: as §2
[10] = molecular target: Serine/threonine-protein kinase pim-1 (Homo sapiens) (UniProt P11309); test: Inhibition of PIM1 at 28 uM by luciferase fragment complementation assay
[11] = molecular target: Glycogen synthase kinase-3 alpha (Homo sapiens) (UniProt P49840); test: Inhibition of GSK3alpha at 28 uM by luciferase fragment complementation assay
Chain of Glycogen synthase kinase-3 alpha (Homo sapiens) (P49840 2-483 limits assumed): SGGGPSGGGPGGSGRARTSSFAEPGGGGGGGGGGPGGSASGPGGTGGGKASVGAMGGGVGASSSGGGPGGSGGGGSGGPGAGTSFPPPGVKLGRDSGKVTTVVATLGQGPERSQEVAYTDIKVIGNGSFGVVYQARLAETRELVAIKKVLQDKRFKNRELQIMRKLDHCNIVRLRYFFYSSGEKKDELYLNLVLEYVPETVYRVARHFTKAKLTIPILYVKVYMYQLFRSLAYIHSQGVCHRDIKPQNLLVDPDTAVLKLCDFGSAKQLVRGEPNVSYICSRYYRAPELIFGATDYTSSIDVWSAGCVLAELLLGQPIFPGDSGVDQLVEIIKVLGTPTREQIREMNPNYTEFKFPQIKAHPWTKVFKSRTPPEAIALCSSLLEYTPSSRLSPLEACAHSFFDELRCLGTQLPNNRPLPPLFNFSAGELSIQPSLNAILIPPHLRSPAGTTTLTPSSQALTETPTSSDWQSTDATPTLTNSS

Cytochrome P450 2C19 = Cytochrome P450 2C19 (Homo sapiens, UniProt P33261); test: Inhibition of CYP2C19 in human liver microsomes using S-mephenytoin as probe; format: ADME, Microsome
Chain of Cytochrome P450 2C19 (P33261 whole entry, the tested form may be a part): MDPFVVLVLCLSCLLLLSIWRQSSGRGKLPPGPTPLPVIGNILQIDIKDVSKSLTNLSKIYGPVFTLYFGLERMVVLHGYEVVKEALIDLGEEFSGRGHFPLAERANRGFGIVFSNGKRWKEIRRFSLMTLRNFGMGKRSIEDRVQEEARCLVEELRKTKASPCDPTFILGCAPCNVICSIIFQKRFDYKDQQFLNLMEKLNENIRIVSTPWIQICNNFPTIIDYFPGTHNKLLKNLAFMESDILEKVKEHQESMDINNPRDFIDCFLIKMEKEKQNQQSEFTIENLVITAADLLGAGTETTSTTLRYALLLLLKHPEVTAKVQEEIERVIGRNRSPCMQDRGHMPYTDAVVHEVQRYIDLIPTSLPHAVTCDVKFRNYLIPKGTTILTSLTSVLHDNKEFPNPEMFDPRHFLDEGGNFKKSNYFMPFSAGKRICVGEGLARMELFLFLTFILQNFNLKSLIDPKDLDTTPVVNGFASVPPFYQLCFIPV

[12] = molecular target: Serine/threonine-protein kinase PLK4 (Homo sapiens) (UniProt O00444); test: Inhibition of PLK4 at 28 uM by luciferase fragment complementation assay
Chain of Serine/threonine-protein kinase PLK4 (Homo sapiens) (O00444 whole entry, the tested form may be a part): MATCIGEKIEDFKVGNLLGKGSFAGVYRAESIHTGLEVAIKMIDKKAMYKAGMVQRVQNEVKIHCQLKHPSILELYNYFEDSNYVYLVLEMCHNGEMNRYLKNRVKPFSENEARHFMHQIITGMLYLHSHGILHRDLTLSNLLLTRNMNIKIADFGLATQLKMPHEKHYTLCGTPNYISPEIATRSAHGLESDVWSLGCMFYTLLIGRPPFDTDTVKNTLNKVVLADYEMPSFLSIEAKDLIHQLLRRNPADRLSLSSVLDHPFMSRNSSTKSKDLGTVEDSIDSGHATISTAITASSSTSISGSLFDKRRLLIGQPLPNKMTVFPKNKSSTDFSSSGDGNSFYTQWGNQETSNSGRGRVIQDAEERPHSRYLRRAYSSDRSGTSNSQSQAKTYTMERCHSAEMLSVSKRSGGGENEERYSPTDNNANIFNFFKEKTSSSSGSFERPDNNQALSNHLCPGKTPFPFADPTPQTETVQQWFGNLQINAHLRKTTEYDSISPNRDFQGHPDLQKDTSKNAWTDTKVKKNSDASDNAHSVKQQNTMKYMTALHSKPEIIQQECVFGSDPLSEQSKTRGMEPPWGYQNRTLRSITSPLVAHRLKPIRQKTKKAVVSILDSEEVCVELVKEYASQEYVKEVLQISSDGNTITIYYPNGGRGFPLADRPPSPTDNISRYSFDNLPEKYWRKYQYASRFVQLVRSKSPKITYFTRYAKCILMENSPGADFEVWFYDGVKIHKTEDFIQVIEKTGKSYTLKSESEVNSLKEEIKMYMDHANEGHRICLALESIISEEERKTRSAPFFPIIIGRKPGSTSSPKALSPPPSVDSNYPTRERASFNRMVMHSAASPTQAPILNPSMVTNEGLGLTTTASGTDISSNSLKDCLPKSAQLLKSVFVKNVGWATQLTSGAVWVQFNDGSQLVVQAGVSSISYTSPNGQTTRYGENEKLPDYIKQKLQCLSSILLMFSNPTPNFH

Cytochrome P450 2C9 = Cytochrome P450 2C9 (Homo sapiens, UniProt P11712); test: Inhibition of CYP2C9 in human liver microsomes using diclofenac as probe; format: ADME, Microsome
Chain of Cytochrome P450 2C9 (P11712 whole entry, the tested form may be a part): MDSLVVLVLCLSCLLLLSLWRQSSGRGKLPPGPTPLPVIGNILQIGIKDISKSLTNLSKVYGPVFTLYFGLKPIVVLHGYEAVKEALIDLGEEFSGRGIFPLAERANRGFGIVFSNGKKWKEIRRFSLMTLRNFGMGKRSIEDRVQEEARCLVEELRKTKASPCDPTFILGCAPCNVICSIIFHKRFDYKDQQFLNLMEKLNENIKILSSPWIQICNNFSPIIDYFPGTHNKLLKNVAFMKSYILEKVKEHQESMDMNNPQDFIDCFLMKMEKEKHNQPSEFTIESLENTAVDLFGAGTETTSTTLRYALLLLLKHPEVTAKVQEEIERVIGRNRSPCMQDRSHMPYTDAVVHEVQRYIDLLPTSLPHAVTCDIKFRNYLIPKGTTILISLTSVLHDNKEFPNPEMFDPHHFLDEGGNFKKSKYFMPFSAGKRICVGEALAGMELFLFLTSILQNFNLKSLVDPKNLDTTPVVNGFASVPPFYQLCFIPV

[13] = molecular target: Protein kinase C gamma type (Homo sapiens) (UniProt P05129); test: Inhibition of PKCgamma at 28 uM by luciferase fragment complementation assay
Liver [14] = test: Intrinsic clearance in rat liver S9 fractions at 1 uM after 60 mins by LC-MS/MS analysis; format: ADME, subcellular, S9 fraction; conditions: s9, 1 h; in short: as §1
[15] = molecular target: Discoidin domain-containing receptor 2 (Homo sapiens) (UniProt Q16832); test: Inhibition of DDR2 at 28 uM by luciferase fragment complementation assay
Liver microsomes = test: Intrinsic clearance in human liver microsomes at 1 uM after 60 mins by LC-MS/MS analysis; format: ADME, Microsome; conditions: 1 h
In short: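 1 µM in <0.25% DMSO, 37 °C, human liver microsomes 0.5 mg/mL protein, started with cofactors. Time points 0, 10, 20, 30 and 60 min; NADPH addition confirmed by fluorimetry. LC-MS/MS peak-area ratio to internal standard; CLint = k/P.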

Toll-like receptor 4 [16] = molecular target: T1, Toll-like receptor 4; test: Inhibition of LPS-induced TLR4 activation in human whole blood assessed as inhibition of IL-6 release preincubated for 5 to 10 mins; in short: as §2
[17] = molecular target: Serine/threonine-protein kinase PAK 1 (Homo sapiens) (UniProt Q13153); test: Inhibition of PAK1 at 28 uM by luciferase fragment complementation assay
Chain of Serine/threonine-protein kinase PAK 1 (Homo sapiens) (Q13153 whole entry, the tested form may be a part): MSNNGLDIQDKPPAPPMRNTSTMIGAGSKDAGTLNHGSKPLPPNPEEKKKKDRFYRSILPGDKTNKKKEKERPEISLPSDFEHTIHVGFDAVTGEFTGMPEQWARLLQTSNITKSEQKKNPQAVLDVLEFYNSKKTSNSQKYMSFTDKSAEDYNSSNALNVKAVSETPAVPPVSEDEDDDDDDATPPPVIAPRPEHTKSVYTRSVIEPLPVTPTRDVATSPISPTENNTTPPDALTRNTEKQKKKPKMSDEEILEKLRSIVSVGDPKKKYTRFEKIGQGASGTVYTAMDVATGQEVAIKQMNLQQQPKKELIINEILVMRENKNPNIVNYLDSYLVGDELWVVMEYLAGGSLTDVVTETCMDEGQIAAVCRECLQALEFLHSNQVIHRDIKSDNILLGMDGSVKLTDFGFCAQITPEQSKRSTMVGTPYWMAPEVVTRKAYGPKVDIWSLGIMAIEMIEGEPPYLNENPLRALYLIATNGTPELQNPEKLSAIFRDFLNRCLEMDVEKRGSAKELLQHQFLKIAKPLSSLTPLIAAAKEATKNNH

Toll-like receptor 4 [18] = molecular target: T1, Toll-like receptor 4; test: Inhibition of LPS-induced TLR4 activation in human whole blood assessed as reduction in plasma IL-6 level at 250 uM preincubated for 5 to 10 mins; in short: as §2
Toll-like receptor 4 [19] = molecular target: T1, Toll-like receptor 4; test: Inhibition of LPS-induced TLR4 activation in human whole blood assessed as inhibition of TNFalpha release preincubated for 5 to 10 mins; in short: as §2

With CCOc1ccc(OCC(O)CN(C)Cc2c(C)nn(Cc3ccccc3Cl)c2C)cc1 (racemic) the CL (Liver [1]) was 300 µL/min/mg, the inhibition (Toll-like receptor 4 [2]) was “Active” and the inhibition [3] was ≤ 27%. The IC50 (Toll-like receptor 4 [4]) was 27.8 µM, the inhibition (Toll-like receptor 4 [5]) was “Active” and the inhibition [6] was ≤ 27%. For the same compound, the inhibition (Toll-like receptor 4 [7]) was “inactive”, the inhibition (Toll-like receptor 4 [8]) was 65% and the IC50 (Toll-like receptor 4 [9]) was 111 µM. The inhibition (Toll-like receptor 4 [9]) was “Dose-dependent effect”, the inhibition [10] was ≤ 27% and the inhibition [11] was ≤ 27%. The IC50 (Cytochrome P450 2C19) was 20 µM, the inhibition [12] was ≤ 27% and the IC50 (Cytochrome P450 2C9) was 43 µM. The inhibition [13] was ≤ 27%, the CL (Liver [14]) was > 350 µL/min/mg and the inhibition [15] was ≤ 27%. For the same compound, the CL (Liver microsomes) was > 700 µL/min/mg, the IC50 (Toll-like receptor 4 [16]) was 318 µM and the inhibition (Toll-like receptor 4 [16]) was “Dose-dependent effect”. The inhibition [17] was ≤ 27%, the inhibition (Toll-like receptor 4 [18]) was 50% and the IC50 (Toll-like receptor 4 [19]) was 316 µM. The inhibition (Toll-like receptor 4 [19]) was “Dose-dependent effect”.
